Lung fibro prol: antiproliferative effect on LL 47 fibroblasts – human, LL 47 cells, CellTiter-Glo luminescence, primary screen. viability, % at 10 µM. 85,000 compounds, 1.1% hits. AID 719, 2007. LL 47 human lung fibroblast viability, ATP luminescence; active compounds read low;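 active means viability at or below 50% in the single dose screen; inactive means viability above 50%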;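 further: compound exposure lasted 72 h before the ATP readout; 100% = median luminescence of untreated cell-only wells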
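Test system: LL 47 human lung fibroblasts / Quantity: 1,150 cells in each well / Medium: IMEM growth medium with 15% fetal bovine serum / Incubation: 72 h compound exposure at 37 °C after overnight plating / Detection: CellTiter-Glo luminescence measuring cellular ATP / Read-out: % viability versus median cells-only luminescence / Benchmarks: cell-only wells, no compound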
PTEN del growth: growth suppression of PTEN-null HCT116, primary screen, cell-based, CellTiter-Glo. HCT116 PTEN-null viability, 60 h; active compounds read low. viability, % at 10 µM. 140,000 compounds, 1.2% hits;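 active means viability at or below a set limit, 4 SD under the median of all tested compounds, cut at about 3.7% in these data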;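 further: PTEN knockout HCT116 line with beta catenin targeted HCT116 as companion control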
HUVEC inhibit: inhibitors of HUVEC proliferation, primary screen, cell-based, 384-well; AID 648, 2007; CellTiter-Glo luminescence, 72 h; active compounds read low; 86,000 compounds, 1.1% hits; viability, % at 10 µM (by protocol);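 active means viability at or below 30%; inactive means viability above 30%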;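 further: 100% = median luminescence of DMSO-only cell control wells on each plate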
H69AR growth 86K: proliferation blockers of H69AR lung cancer cells, primary screen, cell-based, human, 86K library; viability, % at 10 µM; H69AR lung tumor viability, ATP luminescence, 72 h; active compounds read low; 85,000 compounds, 6% hits; AID 598, 2007;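 active means viability at or below 40%; inactive means viability above 40%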;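 further: multidrug resistant small cell line overexpressing MRP-1 efflux transporter; 100% = mean luminescence of untreated control wells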
bCat KO growth: primary screen for growth suppressors in beta-catenin knockout HCT116 cells (colon tumor, human); viability, % at 10 µM; AID 818, 2007; 140,000 compounds, 1.5% hits; HCT116 beta-catenin knockout viability, CellTiter-Glo, 60 h; active compounds read low;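 active means viability at or under a set limit, the compound median less 4 SD, cut at about 6% in these data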;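 further: 0% = Hyamine 1622 control at 20 µM and 100% = untreated cell control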
* = called active by the depositor; / = no result shown. Only a selection was taken, and hits are over-represented in it overall.

SMILES | Lung fibro prol | PTEN del growth | HUVEC inhibit | H69AR growth 86K | bCat KO growth
COC(=O)c1ccc2nc(Nc3nc4ccc(F)cc4s3)sc2c1 | / | 87 | / | / | 82
Cc1ccc(S(=O)(=O)Oc2ccc(/C=C(/NC(=O)c3ccccc3)C(=O)Nc3ccccc3)cc2)cc1 | 104 | 94 | 82 | 32* | 86
O=C(Nc1ccc2oc(Cc3ccc(Cl)cc3)nc2c1)c1cccnc1 | 92 | 59 | 80 | 36* | 56
Cc1cccc(NS(=O)(=O)c2cc(C(=O)N3CCCC3)ccc2Cl)c1 | / | 94 | / | / | 86
CCOC(=O)/C=C/C(=O)Nc1cccc([N+](=O)[O-])c1 | / | 105 | / | / | 91
Cc1[nH]nc(N=CC2=C(O)CC(c3ccco3)CC2=O)c1-c1ccc(Cl)cc1 (configuration not stated) | 97 | 86 | 87 | 22* | 82
O=C(/C=C/NNC(=O)c1cccc(Br)c1)c1cccc(Br)c1 | 76 | 59 | 53 | 78 | 63
O=C1NCCCC1C(=O)N1CCN(C(=O)C2CCCNC2=O)CC1 (configuration not stated) | 105 | / | 103 | 95 | /
O=C(Nc1nc(-c2cc(Cl)sc2Cl)cs1)c1ccc(Br)s1 | / | 4 | / | / | 18
CC(=O)CS(=O)(=O)c1ccc(Oc2ccc(S(=O)(=O)CC(C)=O)cc2)cc1 | 99 | 93 | 104 | 86 | 93
CNC(=O)c1nn(-c2ccc(C)cc2)ccc1=O | / | 89 | / | / | 98
Cn1c(=O)c2c3c(sc2n2c(SCc4ccccc4)nnc12)CCCC3 | / | 83 | / | / | 86
CC(C)CC(=O)Nc1ccc(-c2nc3ccccc3c(=O)[nH]2)cc1 | / | 92 | / | / | 93
O=C(/C=C/c1ccoc1)c1ccccc1O | / | 78 | / | / | 78
Cc1sc2c(c1C)c(=O)nc1scc(C)n12 | 96 | / | 92 | 94 | /
CCc1nc(N)c(C#N)c(-c2ccc(F)cc2)c1C | 105 | 89 | 100 | 92 | 95
CN(C)c1ccc(-c2nnn(CC(=O)Nc3ccccc3N3CCOCC3)n2)cc1 | 95 | 71 | 94 | 65 | 79
COc1ccc(-c2nc(N)nc(C)c2Oc2ccccc2Br)c(O)c1 | 75 | 19 | 80 | 23* | 25
N#CCC(=O)N1CCn2c1nc1ccccc12 | 89 | 96 | 98 | 97 | 94
O=c1c2ccccc2nc(-c2ccco2)n1Cc1ccccc1 | 87 | 89 | 79 | 73 | 91
O=C(c1ccc(C#CC2(O)CCCCC2)cc1)N1CCN(C(c2ccccc2)c2ccccc2)CC1 | 100 | 27 | 85 | 34* | 59
Oc1c(C(c2ccco2)N2CCN(C(c3ccccc3)c3ccccc3)CC2)sc2ncnn12 (configuration not stated) | 94 | 47 | 88 | 33* | 51
CCCCNC(=O)C(=O)N/N=C/c1ccc(OCC(=O)Nc2cccc(OC)c2)c(OC)c1 | / | 95 | / | / | 91
Cc1[nH]n(-c2ccccc2)c(=O)c1/C=N/O | / | 100 | / | / | 106
CCOc1ccccc1Nc1nc(-c2sc(NC(=O)c3cccc(Cl)c3)nc2C)cs1 | / | 6 | / | / | 5.1*
COc1ccccc1-n1cnc2cc(NCc3ccco3)ccc21 | 54 | 15 | 64 | 23* | 12
CC(C)Cc1nc2oc3c(NCC4CCCO4)ncnc3c2c2c1CCC2 (configuration not stated) | 85 | 50 | 53 | 33* | 55
C/C(=N\O)c1ccc2c3ccccc3n(C)c2c1 | 96 | 88 | 24* | 95 | 84

Screening results (PubChem BioAssay)
